# Calb biofilm kill: mixture kills Candida albicans biofilm cells | C. albicans biofilm persisters + clotrimazole, fluorescence viability; primary screen in compound mixtures of four per well | inhibition, % at 7.6 µM | 120,000 tested, 0.02% active | AID 1242;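 active = inhibition above 30.3% in the primary screen of four-compound pools, then above 30% when the compound was retested; inconclusive = passed the primary limit but could not be retested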;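 note: compounds exposed to preformed 24 h biofilms for 48 h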
#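 Test system: C. albicans biofilms. Buffer or medium: RPMI/MOPS medium, pH 7.0. Timing: 48 h compound exposure at 37 °C. Technique: Alamar Blue fluorescence. Evaluation: percent inhibition of biofilm viability.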
# ABCB1 inh: inhibitors of human ABCB1 transporter, ABCG2 counter-screen. AID 1326. P08183. CCRF-Adr cells, JC-1 efflux, flow cytometry. 190,000 tested, 0.067% active. inhibition, % at 6.6 µM; in the data active = inhibition above about 40%;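 note: higher value means more JC-1 retained so stronger ABCB1 efflux block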
# ABCG2 block: inhibitors of human ABCG2 transporter, ABCB1 counter-screen | IgMXP3 cells, JC-1 efflux, flow cytometry | inhibition, % at 6.6 µM | AID 1325 | Q9UNQ0 | 190,000 tested, 0.1% active;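 active = inhibition above 80%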
#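 Test system: IgMXP3 (ABCG2) plus far-red-tagged CCRF-Adr (ABCB1) cells / Amount: 3 million cells/mL in well / Reagent: JC-1 transporter substrate / Timing: 10 min compound exposure, 25 °C / Signal: flow cytometry, 530 nm JC-1 signal / Read-out: percent efflux inhibition, scaled nicardipine 100% to DMSO 0% / Benchmarks: nicardipine as high control, DMSO as low control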
# ROMK mod: human ROMK K+ channel modulation, primary screen. Tet-inducible ROMK, thallium flux fluorescence; actives lie on both sides. 130,000 tested, 2% active. B-score at 10 µM. P48048. AID 1918;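 active = signal ratio slope over the read window, or its plate-corrected B-score, at least 3 SD from the plate mean, either direction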;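 note: B-score of the F/F0 ratio slope over 7 to 12 s after thallium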
# zfTRPN1 agonist: zebrafish TRPN1 (NompC) channel agonism; HEK293 zebrafish TRPN1-YFP, Fluo-8 calcium fluorescence; 100% = response to 87 µM carbachol; activation, % at 3 µM; 220,000 tested, 0.18% active; AID 1424;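 active = activation above its plate's cutoff, the mean activation of test wells on that plate plus 3 SD, cut at about 19% in these data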
#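 Assay system: Zebrafish TRPN1-YFP in HEK293 cells | Incubation: Dye loading 1 h at 37 °C, then 30 min room temperature | Measured by: Kinetic Fluo-8 fluorescence, ex 470-495, em 515-575 nm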
# TRPML3 agonist: agonists of human TRPML3 channel | Q8TDD5 | HEK293 TRPML3-YFP, Fluo-8 calcium fluorescence; 100% = the carbachol control signal | activation, % at 3 µM | 220,000 tested, 0.29% active;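 active = activation above its plate's cutoff, the mean activation of the plate's test wells plus 3 SD, cut at about 12% in these data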
# Target sequence (Q8TDD5 whole entry, looked up): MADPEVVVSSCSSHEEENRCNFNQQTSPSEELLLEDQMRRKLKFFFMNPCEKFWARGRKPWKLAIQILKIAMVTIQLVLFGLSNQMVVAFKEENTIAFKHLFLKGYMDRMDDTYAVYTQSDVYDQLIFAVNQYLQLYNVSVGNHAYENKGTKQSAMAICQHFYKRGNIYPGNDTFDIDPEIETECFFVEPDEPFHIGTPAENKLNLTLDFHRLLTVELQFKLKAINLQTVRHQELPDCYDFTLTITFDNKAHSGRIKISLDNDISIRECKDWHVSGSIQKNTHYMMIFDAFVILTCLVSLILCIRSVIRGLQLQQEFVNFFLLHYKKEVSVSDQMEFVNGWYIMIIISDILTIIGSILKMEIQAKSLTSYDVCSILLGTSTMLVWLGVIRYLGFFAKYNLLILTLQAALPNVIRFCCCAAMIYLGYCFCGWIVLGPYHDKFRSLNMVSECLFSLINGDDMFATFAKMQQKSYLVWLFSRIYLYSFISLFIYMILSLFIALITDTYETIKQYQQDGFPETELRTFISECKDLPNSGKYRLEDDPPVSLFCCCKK
#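 Test system: TRPML3-YFP stable HEK293 cells. Doses: single point at 3 µM. Incubation: dye loading 1 h 37 °C then 30 min ambient, 125 s read. Signal: Fluo-8 calcium dye fluorescence, ex 470-495, em 515-575 nm. Measure: percent activation from peak-to-basal fluorescence ratio, scaled between DMSO and carbachol.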
# ROMK hit retest: confirmation of human ROMK potassium channel modulators | shares compounds with ROMK mod | ROMK thallium flux, fluorescence ratio; stronger effect = lower value | normalized thallium flux (F/F0 slope) at 10 µM | 3,000 tested, 54% active | AID 1917;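 active = Flux at 10 µM at least 3 SD below or above vehicle control mean in one or both replicates; inconclusive = no clear call, values can overlap the other calls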
# A number is an active result; n = inactive; u = inconclusive; x = no result given. The entries come from a sample that favours hits as a whole.
SMILES,Calb biofilm kill,ABCB1 inh,ABCG2 block,ROMK mod,zfTRPN1 agonist,TRPML3 agonist,ROMK hit retest
O=C(CN1CCN(c2ccc([N+](=O)[O-])cc2)CC1)Nc1nccs1,n,n,n,n,n,n,x
Cc1nc(CSc2ccccc2)cc(=O)[nH]1,n,n,n,n,n,n,x
CN(C)c1ccc2c(c1)OC(N)=C(C#N)C2c1cccc(F)c1 (centres undefined),x,n,n,x,n,n,0.064
COc1ccc(-n2cccc2C=O)cc1,n,n,n,n,n,n,x
COc1cc(NC(C)CCCN)c2ncccc2c1Oc1ccccc1 (centres undefined),n,n,n,-3.6,n,n,0.065
CC(C)(C)c1cnnn1-c1ccc(C=O)cc1,n,n,n,n,n,n,x
CCCCOc1ccc(S(=O)(=O)NCc2csc(C)n2)cc1,x,n,n,-2.3,n,n,0.067
CCCCOC(=O)Cn1c(=N)n(CCC)c2ccccc21,x,n,n,x,n,n,x
CC(C)CCNCC(=O)NC(c1ccccc1)c1ccccc1,n,n,n,n,n,n,x
C/C(=N\NC(=O)c1nn(C)c(C)c1Br)c1cccc(NC(=O)c2ccoc2C)c1,n,n,n,n,n,n,x
CC(C)(C)n1nnnc1C(c1ccncc1)N1CCN(C2CCCCC2)CC1 (centres undefined),x,n,n,x,n,n,x
CC(=O)NCc1ccc(C(=O)CCl)cc1,n,n,n,-2,n,n,0.0577
Cc1ccccc1N1C(=S)NC2c3ccccc3OC1(C)C2C(=O)N(C)C (centres undefined),n,n,n,-6.8,n,n,0.055
O=C(COc1cccnc1[N+](=O)[O-])Nc1cc(S(=O)(=O)N2CCCCC2)ccc1Cl,n,x,x,x,n,n,x
CCCn1c(=N)n(CC(O)COc2cccc(C)c2)c2ccccc21 (centres undefined),x,n,n,-3.4,n,n,0.051
N#CC(c1nc2ccccc2nc1N1CCCC1)S(=O)(=O)c1ccccc1 (centres undefined),x,n,n,n,n,n,x
CCCC(Oc1ccc(Br)cc1)c1nc2c3cc(OC)c(OC)cc3nc(=S)n2[nH]1 (centres undefined),n,n,n,n,n,n,x
COc1ccccc1/C=C/C=C1N=C(/C=C/c2ccc(Cl)cc2)OC/1=O,n,n,n,-2.63,n,n,0.0626
FC(F)(F)c1cnc(COc2cc(Cl)cc(Cl)c2)c(Cl)c1,n,x,x,x,n,n,n
O=C(NCCCOc1cccc(CN2CCCCC2)c1)c1ccc(Cl)c(Cl)c1,n,n,n,-3.5,n,n,0.057
CC(=O)c1c(C)[nH]c(C(=O)OCCCCN2C(=O)c3ccccc3C2=O)c1C,x,n,n,x,n,n,0.0609
CCc1cc2c(-c3ccccc3)cc(=O)oc2c(CN2CCOCC2)c1O,x,n,n,x,n,n,x
COc1ccc(/C=C(/Sc2nnc(-c3ccc(Cl)cc3)o2)C(=O)O)cc1,n,n,n,n,n,n,x
Nc1nn(-c2ccccc2)c(N)c1N=Nc1ccccc1,n,n,n,3.13,n,n,n
O=C(CC(c1ccccc1)c1ccccc1)Nc1ccncc1,n,x,x,x,n,n,n
SMILES,Calb biofilm kill,ABCB1 inh,ABCG2 block,ROMK mod,zfTRPN1 agonist,TRPML3 agonist,ROMK hit retest
Cn1c(=O)cc2c3c(c(N4CCCCC4)ccc31)C(=O)c1ccccc1-2,n,x,x,x,n,n,x
CCOC(=O)C1(CCOc2ccccc2)CCN(Cc2ccc(-n3cccn3)cc2)CC1,n,n,n,n,n,n,x
Cc1cccc(N2C(=O)CC(N3CCN(Cc4ccc(Cl)cc4)CC3)C2=O)c1 (centres undefined),x,n,n,n,n,n,u
CC1(C)Oc2ccccc2OC1(O)c1ccc2ccccc2n1 (centres undefined),n,n,n,x,n,n,0.064
C=C1CCN([C@H](C(=O)NCc2ccco2)C(C)C)S(=O)(=O)c2ccccc21,n,x,x,x,x,x,x
CC(C)C(c1nnnn1CC1CCCO1)N1CCN(Cc2ccc3c(c2)OCO3)CC1 (centres undefined),x,n,n,n,n,n,x
Cc1ccc(C#CC[N+]2(CC#Cc3ccc(C)cc3)CCCCC2)cc1,n,n,n,-5.1,n,n,0.056
Cc1cccn2c(=O)c3cc(C(=O)NC4CCCC4)c(=N)n(C4CCCC4)c3nc12,x,n,n,-2.6,n,n,u
COC(=O)c1ccc(NC(=O)C(=O)N2CCN(C(=S)Nc3ccc(C)cc3)CC2)cc1,n,n,n,n,n,n,x
Cc1cc(C)c(C#N)c(SCC(=O)C2CC2)n1,n,x,x,x,n,n,x
CC(C)C(c1nnnn1Cc1ccccc1)N1CCN(Cc2ccc3c(c2)OCO3)CC1 (centres undefined),x,n,n,x,n,n,0.0556
CCn1c(SCC(=O)Nc2ccccc2N2CCCCC2)nc2c1c(=O)n(C)c(=O)n2C,x,n,n,x,n,n,n
COc1cc(/C=N\n2cnnc2)ccc1OCC(=O)Nc1ccc(C)cc1,x,n,n,x,n,n,n
Cc1cccc(N2CCN(C(=O)CC(NC(=O)c3ccccc3Cl)c3ccccc3)CC2)c1C (centres undefined),n,n,n,-4.71,n,n,0.054
O=C(O)c1cccc(-c2ccc(/C=c3/sc4nc5ccccc5n4c3=O)o2)c1,n,x,x,x,n,n,0.0401
Cc1cc(/C=C2\SC(=S)NC2=O)c(C)n1-c1ccccc1,n,x,x,x,n,n,x
Cc1ccc(C(=O)N2CCN(S(=O)(=O)c3ccccc3)CC2)cc1,n,n,n,2.75,n,n,u
CCCNC(=O)Nc1nccs1,x,n,n,1.7,n,n,u
CC(=O)c1cccc(N(C(=O)CS(=O)CC(=O)Nc2ccc(F)cc2)C(C(=O)NC2CCCCC2)c2ccc(C)o2)c1 (centres undefined),n,n,n,x,n,n,x
CC(C)Sc1nc2c([nH]1)c(=N)ncn2Cc1ccccc1,n,n,n,-4.4,n,n,0.057
CCOC(=O)c1cc(-c2ccc(OC(F)F)cc2)nc2c1c(=O)[nH]c(=O)n2C,n,n,n,n,n,n,x
CS(=O)(=O)N1CCc2cc(-c3csc(NC(=O)Cc4cccs4)n3)ccc21,x,n,n,x,n,n,0.068
O=[N+]([O-])c1ccc(CSc2nnc(Cc3ccccc3)n2-c2ccc(F)cc2)cc1,n,n,n,n,n,n,x
CC(C)(C)CC(C)(C)NCC(O)COc1c(F)cc(Br)cc1F (centres undefined),x,n,n,-3.2,n,n,0.054
CCCCC1=NN(C(=O)c2cccnc2)C(O)(C(F)(F)F)C1 (centres undefined),n,x,x,x,n,n,x
COCCN(Cc1ccccc1)C(=S)Nc1ccc(Cl)cc1,n,n,n,6,n,n,n
CCCC(c1nnnn1C(C)(C)C)N1CCN(c2ccccc2)CC1 (centres undefined),n,n,n,-13,n,n,n
